Experimental data as given in ChEMBL document CHEMBL4190259, “Constituents of Polygala flavescens ssp. flavescens and Their Activity as Inhibitors of Human Lactate Dehydrogenase” (J Nat Prod, 2017).

target: L-lactate dehydrogenase A chain (Homo sapiens, UniProt P00338); assay: Inhibition of human liver LDH5 using pyruvate as substrate and NADH as cofactor measured after 15 mins by fluorescence assay
Procedure, shortened: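 Purified human LDH isoform 5, forward reaction (pyruvate to lactate) in 100 mM phosphate buffer pH 7.4 with 200 μM pyruvate and 40 μM NADH. Seven concentrations from 500 to 0.7 μM, each in duplicate, DMSO not above 4%. NADH consumption read by fluorescence (ex 340, em 460 nm) after 15 min. Compound background fluorescence or quenching subtracted. IC50 from concentration–response curves.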

| SMILES | IC50 |
| --- | --- |
| COc1cc(/C=C/C(=O)OC[C@@]2(O)CO[C@@H](O[C@H]3[C@H](Oc4c(-c5ccc(O)c(O)c5)oc5cc(O)cc(O)c5c4=O)O[C@H](CO[C@@H]4O[C@@H](C)[C@H](O)[C@@H](O)[C@H]4O)[C@@H](O)[C@@H]3O)[C@@H]2O)cc(OC)c1O | > 500 µM |
| O=C(OC[C@H]1O[C@@](CO)(O[C@H]2O[C@H](CO)[C@@H](O)[C@H](O[C@@H]3O[C@H](CO)[C@@H](O)[C@H](O)[C@H]3O)[C@H]2O)[C@@H](O)[C@@H]1O)c1ccccc1 | > 500 µM |
| CC(=O)OC[C@H]1O[C@H](O[C@]2(CO)O[C@H](COC(=O)c3ccccc3)[C@@H](O)[C@@H]2O)[C@H](O)[C@@H](O[C@@H]2O[C@H](CO)[C@@H](O)[C@H](O)[C@H]2O)[C@@H]1O | > 500 µM |
| C[C@@H]1O[C@@H](OC[C@H]2O[C@@H](Oc3c(-c4ccc(O)c(O)c4)oc4cc(O)cc(O)c4c3=O)[C@H](O[C@@H]3OC[C@](O)(COC(=O)/C=C/c4ccc(O)cc4)[C@H]3O)[C@@H](O)[C@@H]2O)[C@H](O)[C@H](O)[C@H]1O | > 500 µM |
| COc1cc(/C=C/C(=O)OC[C@@]2(O)CO[C@@H](O[C@H]3[C@H](Oc4c(-c5ccc(O)c(O)c5)oc5cc(O)cc(O)c5c4=O)O[C@H](CO[C@@H]4O[C@@H](C)[C@H](O)[C@@H](O)[C@H]4O)[C@@H](O)[C@@H]3O)[C@@H]2O)ccc1O | > 500 µM |
| C[C@@H]1O[C@@H](OC[C@H]2O[C@@H](Oc3c(-c4ccc(O)c(O)c4)oc4cc(O)cc(O)c4c3=O)[C@H](O[C@@H]3OC[C@](O)(COC(=O)c4ccccc4)[C@H]3O)[C@@H](O)[C@@H]2O)[C@H](O)[C@H](O)[C@H]1O | > 500 µM |
| CC(=O)O[C@@H]1[C@H](O[C@@H]2OC[C@](O)(CO)[C@H]2O)[C@@H](O[C@@H]2O[C@@H](C)[C@H](O)[C@@H](O)[C@H]2O)[C@H](OC(=O)[C@]23CCC(C)(C)C[C@H]2C2=CC[C@@H]4[C@@]5(C)C[C@H](O)[C@H](O[C@@H]6O[C@H](CO)[C@@H](O)[C@H](O)[C@H]6O)[C@@](C)(C(=O)O)[C@@H]5CC[C@@]4(C)[C@]2(C)CC3)O[C@H]1C | > 500 µM |
| COc1cc(/C=C/C(=O)OC[C@H]2O[C@H](O[C@]3(CO)O[C@H](CO)[C@@H](O)[C@@H]3OC(=O)/C=C/c3cc(OC)c(O)c(OC)c3)[C@H](O)[C@@H](O[C@@H]3O[C@H](CO)[C@@H](O)[C@H](O)[C@H]3O)[C@@H]2O)cc(OC)c1O | 191 µM |
| C[C@@H]1O[C@@H](OC[C@H]2O[C@@H](Oc3c(-c4ccc(O)c(O)c4)oc4cc(O)cc(O)c4c3=O)[C@H](O)[C@@H](O)[C@@H]2O)[C@H](O)[C@H](O)[C@H]1O [RUTIN] | > 500 µM |
| C[C@@H]1O[C@@H](OC[C@H]2O[C@@H](Oc3c(-c4ccc(O)c(O)c4)oc4cc(O)cc(O)c4c3=O)[C@H](O[C@@H]3OC[C@](O)(CO)[C@H]3O)[C@@H](O)[C@@H]2O)[C@H](O)[C@H](O)[C@H]1O | > 500 µM |
| COc1cc(/C=C/C(=O)OC[C@H]2O[C@H](O[C@]3(CO)O[C@H](CO)[C@@H](O)[C@@H]3OC(=O)/C=C/c3cc(OC)c(O)c(OC)c3)[C@H](O)[C@@H](O)[C@@H]2O)cc(OC)c1O | 90.4 µM |
